Assay results as given in ChEMBL document CHEMBL2016445, “Discovery of a novel class of potent and orally bioavailable sphingosine 1-phosphate receptor 1 antagonists” (J Med Chem, 2012).
Values belong to the compound of their own block, whether it stands above or below them.

Assays:
[1] = Drug uptake in nu/nu homozygous mouse plasma at 100 mg/kg, po as a solution of 10% EtOH/40% PEG400/20% Captisol/water + 1:1 HCl after 1 hr by HPLC/MS/MS analysis; assay type: ADME, organism-based; set-up: dose 100 mg/kg, route oral
In short: (§1)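 Female Nu/Nu mice (~8 wk, 20-22 g) given a single 100 mpk oral dose at 10 mL/kg. Vehicles: 10% EtOH/45% or 40% PEG400/water + 1 molar equiv HCl, 10% EtOH/40% PEG400/20% Captisol + HCl, or 10% NMP/90% corn oil. Heparinized blood collected 1 and 4 h post-dose; plasma analysed by HPLC/MS/MS.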

[2] = molecular target: T1, Sphingosine 1-phosphate receptor 1 (Homo sapiens, UniProt P21453); assay: Antagonist activity at S1P1 receptor expressed in HEK293 cells assessed as inhibition of S1P-induced cAMP response after 90 mins by spectrophotometry; assay type: functional, cell-based
[3] = Drug uptake in nu/nu homozygous mouse plasma at 100 mg/kg, po as a solution of 10% EtOH/40% PEG400/20% Captisol/water + 1:1 HCl after 4 hrs by HPLC/MS/MS analysis; assay type: ADME, organism-based; set-up: dose 100 mg/kg, route oral; in short: as §1
[4] = Drug uptake in nu/nu homozygous mouse plasma at 100 mg/kg, po as a suspension in 10% NMP/corn oil after 4 hrs by HPLC/MS/MS analysis; assay type: ADME, organism-based; set-up: dose 100 mg/kg, route oral; in short: as §1
[5] = Oral bioavailability in overnight fasted cynomolgus monkey at 3 mg/kg by HPLC/MS/MS analysis; assay type: ADME, organism-based, Macaca fascicularis; settings: in vivo
In short: (§2)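 Male cynomolgus monkeys fasted overnight and fed again 4 h post-dose; groups of 3. Dosed 3 mpk intravenously and by oral gavage as a solution in EtOH/PEG400/water (5:45:50). K-EDTA blood taken pre-dose and at 0.08-48 h. Plasma assayed by HPLC/MS/MS; non-compartmental analysis.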

[6] = molecular target: T1, Sphingosine 1-phosphate receptor 1; assay: Antagonist activity at S1P1 receptor expressed in HEK293 cells assessed as inhibition of S1P-induced tango beta-arrestin recruitment preincubated for 30 mins prior S1P addition measured after 16 to 18 hrs by luciferase reporter gene assay; assay type: functional, cell-based
[7] = Half life in overnight fasted CD Sprague-Dawley rat at 3 mg/kg, po by HPLC/MS/MS analysis; assay type: ADME, organism-based; set-up: dose 3 mg/kg, route oral; settings: in vivo
In short: (§3)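 Female Sprague-Dawley CD rats (9-10 wk, 201-225 g), fasted overnight and fed again 4 h post-dose. Given 3 mpk orally as a solution in EtOH/PEG400/water (5:45:50), n=4. Jugular-catheter blood drawn into heparin at 0.08-144 h (15 time points). Plasma assayed by HPLC/MS/MS; parameters from non-compartmental analysis.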

[8] = molecular target: Sphingosine 1-phosphate receptor 3 (Homo sapiens, UniProt Q99500); assay: Antagonist activity at S1P3 receptor expressed in HEK293 cells assessed as inhibition of S1P-induced tango beta-arrestin recruitment preincubated for 30 mins prior S1P addition measured after 16 to 18 hrs by luciferase reporter gene assay; assay type: functional, cell-based
[9] = AUC (0 to infinity) in overnight fasted CD Sprague-Dawley rat at 3 mg/kg, po by HPLC/MS/MS analysis; assay type: ADME, organism-based; set-up: dose 3 mg/kg, route oral, time infinity; settings: plasma; in short: as §3
Cytochrome P450 2C9 = Cytochrome P450 2C9 (Homo sapiens, UniProt P11712); assay: Inhibition of human CYP2C9 using tolbutamide as substrate by LC/MS/MS analysis; assay type: ADME
In short: (§4)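 Pooled human liver microsomes in 100 mM potassium phosphate, pH 7.4, at 37 °C with 1000 µM NADPH for 15 min. Microsomes 0.15 mg/mL for CYP2C9 and CYP2D6, 0.25 mg/mL for CYP3A4. Inhibitor tested at six concentrations (0.2–50 µM). Reactions quenched with acetonitrile; metabolite measured by LC/MS/MS; IC50 from 4-parameter sigmoidal fit.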

[10] = Oral bioavailability in overnight fasted beagle dog at 3 mg/kg by HPLC/MS/MS analysis; assay type: ADME, organism-based, Canis lupus familiaris; settings: in vivo
In short: (§5)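 Male beagle dogs fasted overnight and fed again 4 h post-dose; groups of 3. Study design covered 3 mpk IV and PO. Oral dose by gavage at 3 mpk in EtOH/PEG400/water (5:45:50). K-EDTA blood taken pre-dose and at 0.08-48 h. Plasma assayed by HPLC/MS/MS; non-compartmental PK parameters.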

[11] = Oral bioavailability in overnight fasted CD Sprague-Dawley rat at 3 mg/kg by HPLC/MS/MS analysis; assay type: ADME, organism-based; settings: in vivo
Cytochrome P450 3A4 = Cytochrome P450 3A4 (Homo sapiens, UniProt P08684); assay: Inhibition of human CYP3A4 using testosterone as substrate by LC/MS/MS analysis; assay type: ADME; in short: as §4
[12] = Half life in overnight fasted cynomolgus monkey at 3 mg/kg, po by HPLC/MS/MS analysis; assay type: ADME, organism-based, Macaca fascicularis; set-up: dose 3 mg/kg, route oral; settings: in vivo; in short: as §2
[13] = AUC (0 to infinity) in overnight fasted cynomolgus monkey at 3 mg/kg, po by HPLC/MS/MS analysis; assay type: ADME, organism-based, Macaca fascicularis; set-up: time infinity, dose 3 mg/kg, route oral; settings: plasma; in short: as §2
[14] = Cmax in overnight fasted cynomolgus monkey at 3 mg/kg, po by HPLC/MS/MS analysis; assay type: ADME, organism-based, Macaca fascicularis; set-up: dose 3 mg/kg, route oral; settings: in vivo; in short: as §2
[15] = Cmax in overnight fasted beagle dog at 3 mg/kg, po by HPLC/MS/MS analysis; assay type: ADME, organism-based, Canis lupus familiaris; set-up: dose 3 mg/kg, route oral; settings: in vivo; in short: as §5
[16] = Half life in overnight fasted beagle dog at 3 mg/kg, po by HPLC/MS/MS analysis; assay type: ADME, organism-based, Canis lupus familiaris; set-up: dose 3 mg/kg, route oral; settings: in vivo; in short: as §5
[17] = AUC (0 to infinity) in overnight fasted beagle dog at 3 mg/kg, po by HPLC/MS/MS analysis; assay type: ADME, organism-based, Canis lupus familiaris; set-up: time infinity, dose 3 mg/kg, route oral; settings: plasma; in short: as §5
[18] = molecular target: Sphingosine 1-phosphate receptor 2 (Homo sapiens, UniProt O95136); assay: Antagonist activity at S1P2 receptor expressed in HEK293 cells assessed as inhibition of S1P-induced tango beta-arrestin recruitment preincubated for 30 mins prior S1P addition measured after 16 to 18 hrs by luciferase reporter gene assay; assay type: functional, cell-based
[19] = Antitumor activity against human MDA-MB-231T cells xenografted in athymic nude mouse assessed as tumor growth inhibition at 100 mg/kg, po qd for 14 days post implantation measured for 14 days; assay type: functional; settings: 336 h, read-out: TGI
In short: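 MDA-MB-231T cells grown in DMEM with 10% FBS. 1 x 10⁶ cells in ice-cold HBSS implanted into the mammary fat pad of female athymic nude (NCr) mice, 5-8 wk. Daily oral dosing at 10 mL/kg, solutions made fresh daily. Tumor weight measured twice weekly; TGI calculated against vehicle and staging-day weights; 2-tailed t-test, p<0.05.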

Cytochrome P450 2D6 = Cytochrome P450 2D6 (Homo sapiens, UniProt P10635); assay: Inhibition of human CYP2D6 using bufuralol as substrate by LC/MS/MS analysis; assay type: ADME; in short: as §4
[20] = Cmax in overnight fasted CD Sprague-Dawley rat at 3 mg/kg, po by HPLC/MS/MS analysis; assay type: ADME, organism-based; set-up: dose 3 mg/kg, route oral; settings: in vivo; in short: as §3
[21] = Drug uptake in nu/nu homozygous mouse plasma at 100 mg/kg, po as a suspension in 10% NMP/corn oil after 24 hrs by HPLC/MS/MS analysis; assay type: ADME, organism-based; set-up: dose 100 mg/kg, route oral

T1 sequence (P21453 whole entry): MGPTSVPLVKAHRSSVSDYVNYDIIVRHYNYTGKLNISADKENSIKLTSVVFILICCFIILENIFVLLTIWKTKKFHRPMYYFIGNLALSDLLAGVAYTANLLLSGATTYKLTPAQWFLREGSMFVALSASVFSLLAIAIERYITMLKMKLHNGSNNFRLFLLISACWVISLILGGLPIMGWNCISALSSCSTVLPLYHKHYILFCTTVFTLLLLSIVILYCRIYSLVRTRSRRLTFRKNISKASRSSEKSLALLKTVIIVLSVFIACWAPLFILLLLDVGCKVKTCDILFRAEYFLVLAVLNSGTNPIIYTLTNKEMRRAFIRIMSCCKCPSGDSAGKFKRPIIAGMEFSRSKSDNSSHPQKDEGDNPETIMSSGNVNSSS
Cytochrome P450 2C9, sequence (P11712 whole entry): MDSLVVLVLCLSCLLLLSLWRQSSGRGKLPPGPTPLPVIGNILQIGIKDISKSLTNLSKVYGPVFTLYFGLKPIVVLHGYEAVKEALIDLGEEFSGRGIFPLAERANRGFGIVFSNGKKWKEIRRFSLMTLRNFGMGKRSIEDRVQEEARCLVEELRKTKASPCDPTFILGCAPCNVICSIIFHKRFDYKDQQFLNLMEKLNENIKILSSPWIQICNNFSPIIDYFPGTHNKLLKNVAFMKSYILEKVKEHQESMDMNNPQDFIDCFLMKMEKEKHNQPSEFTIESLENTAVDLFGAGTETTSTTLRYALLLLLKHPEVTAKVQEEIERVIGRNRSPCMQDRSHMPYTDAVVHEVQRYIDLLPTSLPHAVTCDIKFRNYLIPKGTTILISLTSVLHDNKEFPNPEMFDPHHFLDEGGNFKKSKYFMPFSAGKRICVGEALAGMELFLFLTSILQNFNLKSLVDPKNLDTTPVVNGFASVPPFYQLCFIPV
Sphingosine 1-phosphate receptor 3, sequence (Q99500 whole entry): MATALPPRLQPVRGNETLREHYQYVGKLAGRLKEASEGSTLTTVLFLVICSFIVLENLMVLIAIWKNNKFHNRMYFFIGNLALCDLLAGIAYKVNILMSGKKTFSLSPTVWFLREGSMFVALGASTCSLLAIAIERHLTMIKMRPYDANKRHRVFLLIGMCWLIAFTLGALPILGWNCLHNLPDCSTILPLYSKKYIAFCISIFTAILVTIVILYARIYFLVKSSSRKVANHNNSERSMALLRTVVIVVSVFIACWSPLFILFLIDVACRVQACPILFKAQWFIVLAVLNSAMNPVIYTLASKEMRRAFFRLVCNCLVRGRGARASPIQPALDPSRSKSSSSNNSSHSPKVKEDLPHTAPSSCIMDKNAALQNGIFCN
Cytochrome P450 3A4, sequence (P08684 whole entry): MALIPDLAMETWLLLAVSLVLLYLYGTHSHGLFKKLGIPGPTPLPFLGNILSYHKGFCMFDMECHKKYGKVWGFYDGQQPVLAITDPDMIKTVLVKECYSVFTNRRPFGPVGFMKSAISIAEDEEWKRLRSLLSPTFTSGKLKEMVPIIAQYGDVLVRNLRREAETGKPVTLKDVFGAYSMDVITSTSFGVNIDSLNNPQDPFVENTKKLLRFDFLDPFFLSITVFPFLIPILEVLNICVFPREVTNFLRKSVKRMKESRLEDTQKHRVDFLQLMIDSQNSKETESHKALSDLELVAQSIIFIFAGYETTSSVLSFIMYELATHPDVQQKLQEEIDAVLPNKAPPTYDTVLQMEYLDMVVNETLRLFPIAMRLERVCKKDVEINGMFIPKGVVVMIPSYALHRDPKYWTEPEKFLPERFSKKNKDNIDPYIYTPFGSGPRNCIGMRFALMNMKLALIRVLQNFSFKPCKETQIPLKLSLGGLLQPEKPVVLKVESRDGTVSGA
Cytochrome P450 2D6, sequence (P10635 whole entry): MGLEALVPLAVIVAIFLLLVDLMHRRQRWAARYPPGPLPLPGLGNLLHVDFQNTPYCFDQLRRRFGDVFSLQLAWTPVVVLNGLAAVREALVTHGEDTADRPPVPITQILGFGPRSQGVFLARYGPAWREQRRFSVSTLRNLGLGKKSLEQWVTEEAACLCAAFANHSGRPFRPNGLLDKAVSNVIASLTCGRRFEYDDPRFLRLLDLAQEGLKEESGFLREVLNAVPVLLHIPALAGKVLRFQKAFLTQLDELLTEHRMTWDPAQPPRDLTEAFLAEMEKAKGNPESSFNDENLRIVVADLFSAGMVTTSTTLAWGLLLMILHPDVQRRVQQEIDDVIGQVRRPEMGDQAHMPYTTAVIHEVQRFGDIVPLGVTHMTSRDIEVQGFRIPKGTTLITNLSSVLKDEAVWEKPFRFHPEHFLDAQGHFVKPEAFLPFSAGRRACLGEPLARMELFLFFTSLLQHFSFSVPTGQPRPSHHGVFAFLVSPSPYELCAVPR
Sphingosine 1-phosphate receptor 2, sequence (O95136 whole entry): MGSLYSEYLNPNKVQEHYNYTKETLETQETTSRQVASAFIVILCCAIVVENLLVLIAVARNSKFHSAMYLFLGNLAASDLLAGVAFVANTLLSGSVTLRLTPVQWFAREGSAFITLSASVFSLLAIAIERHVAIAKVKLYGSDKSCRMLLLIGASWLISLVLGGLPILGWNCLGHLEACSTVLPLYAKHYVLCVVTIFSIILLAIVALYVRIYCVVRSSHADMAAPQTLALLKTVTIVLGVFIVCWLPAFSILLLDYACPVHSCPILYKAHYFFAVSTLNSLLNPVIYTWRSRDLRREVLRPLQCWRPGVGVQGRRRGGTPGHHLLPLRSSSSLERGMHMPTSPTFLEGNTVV

- concentration at 1 h [1]: 18.7 µM
- IC50 [2]: 0.239 µM
- concentration at 4 h [3]: 2.7 µM
SMILES: O=C(Cc1c[nH]cn1)N[C@@H](COCc1ccccc1)c1nc2cc(Oc3ccc(F)cc3)ccc2[nH]1

- concentration at 4 h [4]: 16.7 µM
- bioavailability [5]: 45.7%
- IC50 [6]: 0.026 µM
- half-life [7]: 22.5 h
- IC50 [8]: > 10 µM
- IC50 [2]: 0.0058 µM
- AUC(0-inf) [9]: 108 µM·h
- IC50 (Cytochrome P450 2C9): 17.3 µM
- bioavailability [10]: 99.9%
- bioavailability [11]: 76.4%
- IC50 (Cytochrome P450 3A4): > 20 µM
- half-life [12]: 6.4 h
- AUC(0-inf) [13]: 16.7 µM·h
- Cmax [14]: 1.5 µM
- Cmax [15]: 5.4 µM
- half-life [16]: 34 h
- AUC(0-inf) [17]: 108 µM·h
- IC50 [18]: > 10 µM
- IC50 (Cytochrome P450 2D6): 20.3 µM
- Cmax [20]: 3.2 µM
- concentration at 24 h [21]: 4.7 µM
SMILES: O=C(Nc1ccc(Oc2ccc(F)cc2)cc1)[C@@H]1C[C@@H](Cc2ccc(F)cc2)CN1C(=O)Cn1ccnn1
- inhibition in vivo at 100 mg/kg [19]: 43%
